Test [1] relates to J774.A1. The test can be described thus: Antiinflammatory activity in mouse J774A1 cells assessed as inhibition of LPS-induced TNFalpha production at 10 uM preincubated for 3 hrs before LPS challenge measured after 21 hrs by ELISA. The test is classed as functional, cell-based. In a few lines: (§1)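 J774A.1 mouse macrophage-like cells were plated overnight in DMEM with 10% FBS and penicillin/streptomycin at 1.2 × 10⁶/plate, 37 °C, 5% CO₂. They were pretreated 3 h with compound or vehicle, then given LPS for 21 h. TNF-α or IL-6 in the medium was measured by ELISA and normalized to total protein of the lysed cell pellet. Values are percent of LPS control, from three independent experiments (mean ± S.E.).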
Background: An ELISA detects its analyte on a solid surface through an enzyme-linked reagent.

The subject of test [2] is J774.A1. The test can be described thus: Antiinflammatory activity in mouse J774A1 cells assessed as inhibition of LPS-induced IL6 production at 10 uM preincubated for 3 hrs before LPS challenge measured after 21 hrs by ELISA. Type of test: functional, cell-based. In short, it runs like this:
as §1

Test [3] deals with J774.A1. The experiment in a line: Enhancement of LPS-induced TNFalpha production in mouse J774A1 cells at 10 uM preincubated for 3 hrs before LPS challenge measured after 21 hrs by ELISA. Type of test: functional, cell-based. In short, it runs like this:
as §1

Test [4] deals with J774.A1. The experiment in a line: Enhancement of LPS-induced IL6 production in mouse J774A1 cells at 10 uM preincubated for 3 hrs before LPS challenge measured after 21 hrs by ELISA. Type of test: functional, cell-based. In short, it runs like this: as §1
Test [5] relates to J774.A1. The experiment in a line: Antiinflammatory activity in mouse J774A1 cells assessed as inhibition of LPS-induced TNFalpha production at 10 uM preincubated for 3 hrs before LPS challenge measured after 21 hrs by ELISA relative to control. The test is classed as functional. In a few lines:
as §1

Test [6] concerns J774.A1. The experiment in a line: Antiinflammatory activity in mouse J774A1 cells assessed as inhibition of LPS-induced IL6 production at 10 uM preincubated for 3 hrs before LPS challenge measured after 21 hrs by ELISA relative to control. The test is classed as functional. In a few lines:
as §1

Activity calls are given as the source filed them. The rule behind the calls is not given here.

Consider `COc1cc(/C=C2\CC/C(=C\c3ccc(O)c(OC)c3)C2=O)ccc1O`, for which the result in the test with J774.A1 [1] and in the test with J774.A1 [2] was Active.
With `O=C(/C=C/c1ccc(O)cc1)/C=C/c1ccc(O)cc1`, the result with J774.A1 [3] and in the test on J774.A1 [4] was Active.
As for `COc1cc(/C=C/C(=O)/C=C/c2ccc(O)c(OC)c2)ccc1O`, the result in the test on J774.A1 [1] and with J774.A1 [2] was Active.
In the case of `COc1cc(/C=C2\CCC/C(=C\c3ccc(O)c(OC)c3)C2=O)ccc1O`, the result in the test with J774.A1 [1] and in the test with J774.A1 [2] was Active.
With `O=C1/C(=C/c2ccc(O)cc2)CCC/C1=C\c1ccc(O)cc1`, the outcome in the test on J774.A1 [1] and in the test on J774.A1 [2] was Active.
With `O=C1/C(=C/c2ccc(F)cc2)CCC/C1=C\c1ccc(F)cc1`, the results for the inhibition at 10 µM in the test on J774.A1 [5] and in the test with J774.A1 [6] were 65.3% and 54.8%, respectively.

The inhibition is the percentage by which the read-out fell short of the control.

Source of the values: ChEMBL document CHEMBL1153844, “Synthesis, crystal structure and anti-inflammatory properties of curcumin analogues” (2009).
